In ChEMBL document CHEMBL3425414, “Synthesis of a New Peptide-Coumarin Conjugate: A Potential Agent against Cryptococcosis” (ACS Med Chem Lett, 2015):
Converted amounts (≈) assume the structure as drawn. The source made the active and inactive calls. The rule behind the calls is not given here. Peptide text beside a SMILES is read from it. * marks the point of attachment. X1 = CCN(CC)c1ccc2cc(-n3cc(CCC(=O)*)nn3)c(=O)oc2c1; Pent4ynoyl = C#CCCC(=O)*

Assays:
[1] = test system: Cryptococcus gattii species complex; test: Antifungal activity against Cryptococcus gattii 196L/03 after 72 hrs by microdilution method; type: functional, Cryptococcus bacillisporus; conditions: 196L/03, 72 h
How it was run: (§1)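 Broth microdilution susceptibility per CLSI M27-A3; MIC reported in […]. Panel includes C. gattii strains (one fluconazole-resistant, L27/01F) and C. neoformans ATCC strains; fluconazole run as reference drug.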

Cryptococcus neoformans [2] = test: Antifungal activity against Cryptococcus neoformans ATCC 24067 after 72 hrs by microdilution method; type: functional; conditions: ATCC 24067, 72 h; how it was run: as §1
[3] = test system: Cryptococcus gattii species complex; test: Antifungal activity against Cryptococcus gattii LMM 818 after 72 hrs by microdilution method; type: functional, Cryptococcus bacillisporus; conditions: LMM 818, 72 h; how it was run: as §1
Cryptococcus gattii = test: Antifungal activity against Cryptococcus gattii ATCC 24065 after 72 hrs by microdilution method; conditions: ATCC 24065, 72 h
[4] = test system: Cryptococcus gattii species complex; test: Antifungal activity against fluconazole-resistant Cryptococcus gattii L27/01F after 72 hrs by microdilution method; type: functional, Cryptococcus bacillisporus
How it was run: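 Broth microdilution susceptibility test following the CLSI M27-A3 standard; the MIC is reported in […]. Fluconazole is run in parallel as the reference drug across the C. gattii and C. neoformans strain panel.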

[5] = test system: Cryptococcus gattii species complex; test: Antifungal activity against Cryptococcus gattii L27/01 after 72 hrs by microdilution method; type: functional, Cryptococcus bacillisporus; conditions: L27/01, 72 h; how it was run: as §1
[6] = test system: Cryptococcus gattii species complex; test: Antifungal activity against Cryptococcus gattii 29/10893 after 72 hrs by microdilution method; type: functional, Cryptococcus bacillisporus; conditions: 29/10893, 72 h; how it was run: as §1
[7] = test system: Cryptococcus bacillisporus; test: Antifungal activity against Cryptococcus gattii ATCC 32608 after 72 hrs by microdilution method; type: functional; conditions: ATCC 32608, 72 h; how it was run: as §1
[8] = test system: Cryptococcus gattii species complex; test: Antifungal activity against Cryptococcus gattii L24/01 after 72 hrs by microdilution method; type: functional, Cryptococcus bacillisporus; conditions: L24/01, 72 h; how it was run: as §1
[9] = test system: Cryptococcus gattii species complex; test: Antifungal activity against Cryptococcus gattii L135/03 after 72 hrs by microdilution method; type: functional, Cryptococcus bacillisporus; conditions: L135/03, 72 h; how it was run: as §1
[10] = test system: Cryptococcus gattii species complex; test: Antifungal activity against Cryptococcus gattii L28/02 after 72 hrs by microdilution method; type: functional, Cryptococcus bacillisporus; conditions: L28/02, 72 h; how it was run: as §1
[11] = test system: Cryptococcus gattii species complex; test: Antifungal activity against Cryptococcus gattii 1913ER after 72 hrs by microdilution method; type: functional, Cryptococcus bacillisporus; how it was run: as §1
Cryptococcus neoformans [12] = test: Antifungal activity against Cryptococcus neoformans ATCC 28957 after 72 hrs by microdilution method; type: functional; conditions: ATCC 28957, 72 h; how it was run: as §1
[13] = test system: Cryptococcus gattii species complex; test: Antifungal activity against Cryptococcus gattii ICB 181 after 72 hrs by microdilution method; type: functional, Cryptococcus bacillisporus; conditions: ICB 181, 72 h; how it was run: as §1
[14] = test system: Cryptococcus gattii species complex; test: Antifungal activity against Cryptococcus gattii 547/OTT after 72 hrs by microdilution method; type: functional, Cryptococcus bacillisporus; how it was run: as §1
[15] = test system: Cryptococcus gattii species complex; test: Antifungal activity against Cryptococcus gattii 23/10993 after 72 hrs by microdilution method; type: functional, Cryptococcus bacillisporus; conditions: 23/10993, 72 h; how it was run: as §1
Cryptococcus neoformans [16] = test: Antifungal activity against Cryptococcus neoformans ATCC 96806 after 72 hrs by microdilution method; type: functional; conditions: ATCC 96806, 72 h; how it was run: as §1
Cryptococcus neoformans [17] = test: Antifungal activity against Cryptococcus neoformans ATCC 62066 after 72 hrs by microdilution method; type: functional; conditions: ATCC 62066, 72 h; how it was run: as §1
[18] = test system: Cryptococcus bacillisporus; test: Induction of reactive oxygen species formation in Cryptococcus gattii ATCC 32608 at MIC after 0.5 to 1 hr by dichlorofluorescein diacetate probe-based fluorometric assay relative to control; type: functional, organism-based
How it was run: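 Endogenous ROS in C. gattii ATCC 32608 cells treated at the compound's MIC, measured fluorometrically (signal proportional to ROS accumulation); untreated cells and compound alone measured for baseline; group differences tested statistically.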

[19] = Induction of reactive oxygen species formation after 0.5 to 1 hr by dichlorofluorescein diacetate probe-based fluorometric assay; type: physicochemical

Row | Compound | MIC [1] [µM] | MIC (Cryptococcus neoformans [2]) [µM] | MIC [3] [µM] | MIC (Cryptococcus gattii) [µM] | MIC [4] [µM] | MIC [5] [µM] | MIC [6] [µM] | MIC [7] [µM] | MIC [8] [µM] | MIC [9] [µM] | MIC [10] [µM] | MIC [11] [µM] | MIC (Cryptococcus neoformans [12]) [µM] | MIC [13] [µM] | MIC [14] [µM] | MIC [15] [µM] | MIC (Cryptococcus neoformans [16]) [µM] | MIC (Cryptococcus neoformans [17]) [µM] | Activity [18] | Activity [19]
1 | CCN(CC)c1ccc2cc(N=[N+]=[N-])c(=O)oc2c1 | > 990 | > 990 | > 990 | > 990 | > 990 | > 990 | > 990 | > 990 | > 990 | > 990 | > 990 | > 990 | > 990 | > 990 | > 990 | > 990 | > 990 | > 990 |  | 
2 | CCN(CC)c1ccc2cc(-n3cc(CCCO)nn3)c(=O)oc2c1 | > 750 | > 750 | > 750 | > 750 | > 750 | > 750 | > 750 | > 750 | > 750 | > 750 | > 750 | > 750 | > 750 | > 750 | > 750 | > 750 | > 750 | > 750 | Active | 
3 | C#CCCC(=O)N[C@@H](CCCNC(=N)N)C(=O)N[C@@H](C)C(=O)N[C@@H](CCCCN)C(=O)N[C@@H](CCCNC(=N)N)C(=O)N[C@@H](CCCNC(=N)N)C(=O)N[C@@H](CCSC)C(=O)N[C@@H](CCC(N)=O)C(=O)N[C@@H](Cc1ccc(O)cc1)C(N)=O (Pent4ynoyl-RAKRRMQY-NH2) | > 220 | > 220 | > 220 | > 220 | > 220 | > 220 | > 220 | > 220 | > 220 | > 220 | > 220 | > 220 | > 220 | > 220 | > 220 | > 220 | > 220 | > 220 |  | 
4 | CCN(CC)c1ccc2cc(-n3cc(CCC(=O)N[C@@H](CCCNC(=N)N)C(=O)N[C@@H](C)C(=O)N[C@@H](CCCCN)C(=O)N[C@@H](CCCNC(=N)N)C(=O)N[C@@H](CCCNC(=N)N)C(=O)N[C@@H](CCSC)C(=O)N[C@@H](CCC(N)=O)C(=O)N[C@@H](Cc4ccc(O)cc4)C(N)=O)nn3)c(=O)oc2c1 (X1-RAKRRMQY-NH2) | 40 (≈ 57.8 µg/mL) | 90 (≈ 130 µg/mL) | 180 (≈ 260 µg/mL) | 180 (≈ 260 µg/mL) | 90 (≈ 130 µg/mL) | 40 (≈ 57.8 µg/mL) | 90 (≈ 130 µg/mL) | 90 (≈ 130 µg/mL) | 90 (≈ 130 µg/mL) | 40 (≈ 57.8 µg/mL) | 90 (≈ 130 µg/mL) | 180 (≈ 260 µg/mL) | 90 (≈ 130 µg/mL) | 90 (≈ 130 µg/mL) | 40 (≈ 57.8 µg/mL) | 180 (≈ 260 µg/mL) | 90 (≈ 130 µg/mL) | 90 (≈ 130 µg/mL) | Active | Not Active
5 | OC(Cn1cncn1)(Cn1cncn1)c1ccc(F)cc1F [FLUCONAZOLE] | 100 (≈ 30.6 µg/mL) | 20 (≈ 6.13 µg/mL) | 100 (≈ 30.6 µg/mL) | 10 (≈ 3.06 µg/mL) | 420 (≈ 129 µg/mL) | 100 (≈ 30.6 µg/mL) | 30 (≈ 9.19 µg/mL) | 50 (≈ 15.3 µg/mL) | 50 (≈ 15.3 µg/mL) | 50 (≈ 15.3 µg/mL) | 100 (≈ 30.6 µg/mL) | 50 (≈ 15.3 µg/mL) | 3 (≈ 0.919 µg/mL) | 50 (≈ 15.3 µg/mL) | 100 (≈ 30.6 µg/mL) | 50 (≈ 15.3 µg/mL) | 150 (≈ 45.9 µg/mL) | 30 (≈ 9.19 µg/mL) |  | 
6 | H-RAKRRMQY-NH2 | > 230 | > 230 | > 230 | > 230 | > 230 | > 230 | > 230 | > 230 | > 230 | > 230 | > 230 | > 230 | > 230 | > 230 | > 230 | > 230 | > 230 | > 230 |  | 
